Reference: ChEMBL document CHEMBL1137942, “Design, synthesis, and biological activity of novel, potent, and selective (benzoylaminomethyl)thiophene sulfonamide inhibitors of c-Jun-N-terminal kinase” (J Med Chem, 2004)
The source made the active and inactive calls. The calls are words filed in the database; no cut-off is given here.

Assays:
[1] = target: RAC-beta serine/threonine-protein kinase (Homo sapiens) (UniProt P31751); experiment: Percentage activity of human PKB beta in the presence of 10uM of compound and 10uM of ATP in comparison with control
[2] = target: Inhibitor of nuclear factor kappa-B kinase subunit alpha (Homo sapiens) (UniProt O15111); experiment: Percentage activity of human IKK alpha in the presence of 10 uM of compound and 10 uM of ATP in comparison with control
Chain of Inhibitor of nuclear factor kappa-B kinase subunit alpha (Homo sapiens) (O15111 whole entry): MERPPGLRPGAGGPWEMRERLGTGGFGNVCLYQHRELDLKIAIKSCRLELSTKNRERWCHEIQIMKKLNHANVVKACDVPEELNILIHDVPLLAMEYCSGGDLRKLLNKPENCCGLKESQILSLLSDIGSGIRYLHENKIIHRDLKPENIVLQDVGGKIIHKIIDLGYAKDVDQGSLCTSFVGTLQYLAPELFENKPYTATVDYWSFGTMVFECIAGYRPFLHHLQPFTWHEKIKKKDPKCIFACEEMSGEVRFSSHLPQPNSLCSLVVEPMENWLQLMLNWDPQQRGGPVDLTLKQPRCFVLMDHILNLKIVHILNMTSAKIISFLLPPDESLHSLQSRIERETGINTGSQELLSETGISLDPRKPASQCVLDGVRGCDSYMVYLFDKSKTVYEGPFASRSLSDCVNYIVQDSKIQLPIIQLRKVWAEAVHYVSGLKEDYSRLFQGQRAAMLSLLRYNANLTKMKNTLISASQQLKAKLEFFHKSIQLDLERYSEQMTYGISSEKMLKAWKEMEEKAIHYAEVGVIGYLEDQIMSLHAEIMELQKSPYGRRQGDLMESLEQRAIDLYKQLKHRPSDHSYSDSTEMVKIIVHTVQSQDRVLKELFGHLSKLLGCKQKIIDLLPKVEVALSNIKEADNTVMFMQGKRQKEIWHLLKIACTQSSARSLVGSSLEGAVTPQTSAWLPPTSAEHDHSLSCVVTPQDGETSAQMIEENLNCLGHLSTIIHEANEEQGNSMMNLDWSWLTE

[3] = target: Tyrosine-protein kinase CSK (Homo sapiens) (UniProt P41240); experiment: Percentage activity of human CSK in the presence of 10uM of compound and 10uM of ATP in comparison with control
[4] = target: Protein kinase C gamma type (Homo sapiens) (UniProt P05129); experiment: Percentage activity of human PKC gamma in the presence of 10 uM of compound and 10 uM of ATP in comparison with control
[5] = target: Ribosomal protein S6 kinase alpha-1 (Homo sapiens) (UniProt Q15418); experiment: Percentage activity of human Rsk1 in the presence of 10 uM of compound and 10 uM of ATP in comparison with control
Chain of Ribosomal protein S6 kinase alpha-1 (Homo sapiens) (Q15418 whole entry): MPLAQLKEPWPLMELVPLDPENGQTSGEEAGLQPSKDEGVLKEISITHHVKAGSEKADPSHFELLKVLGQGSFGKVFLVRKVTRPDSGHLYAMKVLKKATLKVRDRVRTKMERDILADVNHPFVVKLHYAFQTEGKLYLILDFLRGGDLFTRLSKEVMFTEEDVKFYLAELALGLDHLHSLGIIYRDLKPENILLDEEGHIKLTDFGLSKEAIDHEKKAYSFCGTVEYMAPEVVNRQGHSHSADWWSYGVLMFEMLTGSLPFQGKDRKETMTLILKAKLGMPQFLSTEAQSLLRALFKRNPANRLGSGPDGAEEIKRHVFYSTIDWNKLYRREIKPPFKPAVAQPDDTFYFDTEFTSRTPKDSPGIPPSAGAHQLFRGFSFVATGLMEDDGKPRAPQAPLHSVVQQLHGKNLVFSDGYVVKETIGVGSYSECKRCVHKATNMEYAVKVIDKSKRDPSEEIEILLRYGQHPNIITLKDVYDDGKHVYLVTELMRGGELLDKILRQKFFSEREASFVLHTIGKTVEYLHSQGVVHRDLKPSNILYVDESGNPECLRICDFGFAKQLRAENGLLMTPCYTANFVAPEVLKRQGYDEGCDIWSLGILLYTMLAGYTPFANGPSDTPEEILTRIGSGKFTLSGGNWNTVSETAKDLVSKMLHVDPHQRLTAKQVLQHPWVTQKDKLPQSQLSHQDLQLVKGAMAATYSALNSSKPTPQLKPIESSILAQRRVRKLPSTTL

[6] = target: Rho-associated protein kinase 2 (Homo sapiens) (UniProt O75116); experiment: Percentage activity of human ROCK-II in the presence of 10 uM of compound and 10 uM of ATP in comparison with control
[7] = target: Mitogen-activated protein kinase 9 (Homo sapiens, UniProt P45984); experiment: Inhibition of human JNK2
Chain of Mitogen-activated protein kinase 9 (P45984 whole entry): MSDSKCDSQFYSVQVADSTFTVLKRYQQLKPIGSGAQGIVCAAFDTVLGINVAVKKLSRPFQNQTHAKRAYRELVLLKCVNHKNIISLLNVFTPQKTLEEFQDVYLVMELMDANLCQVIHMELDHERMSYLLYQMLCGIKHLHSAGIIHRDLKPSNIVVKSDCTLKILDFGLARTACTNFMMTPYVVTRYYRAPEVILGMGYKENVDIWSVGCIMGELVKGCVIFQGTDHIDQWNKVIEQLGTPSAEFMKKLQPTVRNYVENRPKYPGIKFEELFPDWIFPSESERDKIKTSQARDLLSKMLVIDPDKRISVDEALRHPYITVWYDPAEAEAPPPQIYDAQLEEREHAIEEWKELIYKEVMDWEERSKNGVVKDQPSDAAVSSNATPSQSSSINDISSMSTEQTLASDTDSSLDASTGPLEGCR
Summary of the method: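 Radiometric SPA kinase assay: 0.5 µg recombinant preactivated GST-JNK2, 1 µg biotinylated GST-c-Jun, and 2 µM [33P]γ-ATP (2 nCi/µL). Buffer was 50 mM Tris-HCl pH 8.0, 10 mM MgCl2, 1 mM DTT and 100 µM NaVO4, with or without inhibitor, 120 min at rt. Stopped with streptavidin SPA beads, 5 mM EDTA, 0.1% Triton X-100 and 50 µM ATP in PBS; 60 min. Beads were centrifuged, washed, and counted by scintillation.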

[8] = target: Protein kinase C eta type (Homo sapiens) (UniProt P24723); experiment: Percentage activity of human PKC eta in the presence of 10 uM of compound and 10 uM of ATP in comparison with control
[9] = target: Cyclin-dependent kinase 2/cyclin A (Homo sapiens) (UniProt P24941+P20248+P78396); experiment: Percentage activity of human CDK2 (with cyclin A) in the presence of 10 uM of compound and 10 uM of ATP in comparison with control; format: protein-complex assay
[10] = target: Cyclin-dependent kinase 1/cyclin B (Homo sapiens) (UniProt P06493+P14635+Q8WWL7+O95067); experiment: Percentage activity of human CDK1 (with cyclin B) in the presence of 10 uM of compound and 10 uM of ATP in comparison with control; format: protein-complex assay
[11] = target: Tyrosine-protein kinase ZAP-70 (Homo sapiens) (UniProt P43403); experiment: Percentage activity of human ZAP-70 in the presence of 10 uM of compound and 10 uM of ATP in comparison with control
[12] = target: Platelet-derived growth factor receptor (Homo sapiens) (UniProt P09619+P16234); experiment: Percentage activity of human PDGFR alpha in the presence of 10 uM of compound and 10 uM of ATP in comparison with control; format: protein-complex assay
[13] = target: Protein kinase C theta type (Homo sapiens) (UniProt Q04759); experiment: Percentage activity of human PKC theta in the presence of 10 uM of compound and 10 uM of ATP in comparison with control
[14] = target: Receptor-type tyrosine-protein kinase FLT3 (Homo sapiens) (UniProt P36888); experiment: Percentage activity of human Flt3 in the presence of 10 uM of compound and 10 uM of ATP in comparison with control
Chain of Receptor-type tyrosine-protein kinase FLT3 (Homo sapiens) (P36888 whole entry): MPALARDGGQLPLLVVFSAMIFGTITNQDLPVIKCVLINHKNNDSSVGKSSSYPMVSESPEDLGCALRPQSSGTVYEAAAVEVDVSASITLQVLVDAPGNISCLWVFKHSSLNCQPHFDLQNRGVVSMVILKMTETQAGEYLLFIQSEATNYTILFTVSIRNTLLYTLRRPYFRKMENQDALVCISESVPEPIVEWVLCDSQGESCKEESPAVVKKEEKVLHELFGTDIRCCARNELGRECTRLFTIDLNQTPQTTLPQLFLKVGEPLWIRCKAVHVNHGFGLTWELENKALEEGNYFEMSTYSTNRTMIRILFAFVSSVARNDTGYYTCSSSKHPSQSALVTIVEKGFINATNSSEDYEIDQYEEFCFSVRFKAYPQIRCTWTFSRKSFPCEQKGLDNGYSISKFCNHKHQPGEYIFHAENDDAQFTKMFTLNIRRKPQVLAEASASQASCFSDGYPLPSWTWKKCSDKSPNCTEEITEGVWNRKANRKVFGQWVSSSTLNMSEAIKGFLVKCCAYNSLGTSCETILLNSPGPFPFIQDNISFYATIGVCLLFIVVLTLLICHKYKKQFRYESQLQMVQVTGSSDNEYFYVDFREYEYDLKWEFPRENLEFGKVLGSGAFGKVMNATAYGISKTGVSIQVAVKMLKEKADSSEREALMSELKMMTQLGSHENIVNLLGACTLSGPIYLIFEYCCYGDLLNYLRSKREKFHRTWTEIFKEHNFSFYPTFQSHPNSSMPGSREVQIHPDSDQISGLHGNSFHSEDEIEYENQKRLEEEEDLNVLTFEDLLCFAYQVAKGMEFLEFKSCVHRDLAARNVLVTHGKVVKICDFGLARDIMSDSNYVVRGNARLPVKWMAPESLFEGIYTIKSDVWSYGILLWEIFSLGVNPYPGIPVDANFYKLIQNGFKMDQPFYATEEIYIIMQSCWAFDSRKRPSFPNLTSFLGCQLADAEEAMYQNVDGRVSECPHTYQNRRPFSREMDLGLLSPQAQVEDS

[15] = target: CDK3/cyclin E (Homo sapiens) (UniProt P24864+O96020+Q00526); experiment: Percentage activity of human CDK3 (with cyclin E) in the presence of 10 uM of compound and 10 uM of ATP in comparison with control; format: protein-complex assay
Chain of CDK3/cyclin E (Homo sapiens) (O96020 whole entry, looked up): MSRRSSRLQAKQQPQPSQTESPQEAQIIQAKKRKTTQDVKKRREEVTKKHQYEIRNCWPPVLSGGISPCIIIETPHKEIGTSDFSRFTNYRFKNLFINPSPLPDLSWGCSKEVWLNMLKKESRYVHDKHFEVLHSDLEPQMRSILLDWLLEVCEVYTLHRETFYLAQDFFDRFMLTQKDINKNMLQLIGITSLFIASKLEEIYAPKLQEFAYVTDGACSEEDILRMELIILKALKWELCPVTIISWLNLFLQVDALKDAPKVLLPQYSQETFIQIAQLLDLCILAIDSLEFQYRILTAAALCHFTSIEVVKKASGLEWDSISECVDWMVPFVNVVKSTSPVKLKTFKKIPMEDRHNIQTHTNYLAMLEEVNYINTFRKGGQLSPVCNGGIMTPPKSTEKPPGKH
Chain of CDK3/cyclin E (Homo sapiens) (P24864 whole entry, looked up): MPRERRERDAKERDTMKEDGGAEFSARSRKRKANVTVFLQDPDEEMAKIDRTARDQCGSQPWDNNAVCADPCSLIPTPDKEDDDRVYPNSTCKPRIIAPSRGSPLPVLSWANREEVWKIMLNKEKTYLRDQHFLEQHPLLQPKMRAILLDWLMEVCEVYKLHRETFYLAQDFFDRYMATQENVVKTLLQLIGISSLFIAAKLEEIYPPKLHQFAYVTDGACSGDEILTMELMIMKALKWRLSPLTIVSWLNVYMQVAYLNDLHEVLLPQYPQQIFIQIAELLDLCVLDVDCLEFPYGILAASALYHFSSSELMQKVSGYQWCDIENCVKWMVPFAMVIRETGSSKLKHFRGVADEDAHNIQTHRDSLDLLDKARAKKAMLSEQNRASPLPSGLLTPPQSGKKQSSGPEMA
Chain of CDK3/cyclin E (Homo sapiens) (Q00526 whole entry, looked up): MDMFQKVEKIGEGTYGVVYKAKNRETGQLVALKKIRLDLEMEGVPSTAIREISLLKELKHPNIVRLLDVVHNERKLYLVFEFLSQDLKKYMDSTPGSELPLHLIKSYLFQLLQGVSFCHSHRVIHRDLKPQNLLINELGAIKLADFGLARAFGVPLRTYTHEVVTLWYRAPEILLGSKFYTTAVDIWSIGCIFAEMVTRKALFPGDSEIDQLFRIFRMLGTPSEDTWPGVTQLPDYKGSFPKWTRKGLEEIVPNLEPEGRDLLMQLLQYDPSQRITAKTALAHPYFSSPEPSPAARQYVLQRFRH

[16] = target: Cyclin-dependent kinase 7/ cyclin H (Homo sapiens) (UniProt P51946+P50613); experiment: Percentage activity of human CDK7 with cyclin H/MAT1) in the presence of 10 uM of compound and 10 uM of ATP in comparison with control; format: protein-complex assay
[17] = target: Tyrosine-protein kinase Yes (Homo sapiens) (UniProt P07947); experiment: Percentage activity of human Yes in the presence of 10 uM of compound and 10 uM of ATP in comparison with control
[18] = target: Aurora kinase A (Homo sapiens) (UniProt O14965); experiment: Percentage activity of human Aurora-A in the presence of 10 uM of compound and 10 uM of ATP in comparison with control
Chain of Aurora kinase A (Homo sapiens) (O14965 whole entry): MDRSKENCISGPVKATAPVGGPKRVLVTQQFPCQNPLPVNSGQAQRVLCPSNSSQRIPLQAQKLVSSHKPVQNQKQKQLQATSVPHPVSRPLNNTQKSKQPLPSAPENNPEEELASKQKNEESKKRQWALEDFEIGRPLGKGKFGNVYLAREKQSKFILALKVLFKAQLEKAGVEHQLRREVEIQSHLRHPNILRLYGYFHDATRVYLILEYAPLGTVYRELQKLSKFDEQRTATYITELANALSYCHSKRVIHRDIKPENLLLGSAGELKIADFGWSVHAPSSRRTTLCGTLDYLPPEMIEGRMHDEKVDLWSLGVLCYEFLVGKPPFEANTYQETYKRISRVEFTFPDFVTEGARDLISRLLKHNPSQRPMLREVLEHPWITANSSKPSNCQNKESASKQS

[19] = target: Tyrosine-protein kinase Fes/Fps (Homo sapiens) (UniProt P07332); experiment: Percentage activity of human Fes in the presence of 10 uM of compound and 10 uM of ATP in comparison with control
[20] = target: Serine/threonine-protein kinase PAK 2 (Homo sapiens) (UniProt Q13177); experiment: Percentage activity of human PAK2 in the presence of 10 uM of compound and 10 uM of ATP in comparison with control
[21] = target: Tyrosine-protein kinase receptor UFO (Homo sapiens) (UniProt P30530); experiment: Percentage activity of human Axl in the presence of 10 uM of compound and 10 uM of ATP in comparison with control
[22] = target: cAMP-dependent protein kinase (PKA) (Homo sapiens) (UniProt P22694+P17612+P22612); experiment: Percentage activity of human PKA in the presence of 10 uM of compound and 10 uM of ATP in comparison with control; format: protein assay
[23] = target: Calcium/calmodulin-dependent protein kinase type IV (Homo sapiens) (UniProt Q16566); experiment: Percentage activity of human CaMKiV in the presence of 10 uM of compound and 10 uM of ATP in comparison with control
Chain of Calcium/calmodulin-dependent protein kinase type IV (Homo sapiens) (Q16566 whole entry): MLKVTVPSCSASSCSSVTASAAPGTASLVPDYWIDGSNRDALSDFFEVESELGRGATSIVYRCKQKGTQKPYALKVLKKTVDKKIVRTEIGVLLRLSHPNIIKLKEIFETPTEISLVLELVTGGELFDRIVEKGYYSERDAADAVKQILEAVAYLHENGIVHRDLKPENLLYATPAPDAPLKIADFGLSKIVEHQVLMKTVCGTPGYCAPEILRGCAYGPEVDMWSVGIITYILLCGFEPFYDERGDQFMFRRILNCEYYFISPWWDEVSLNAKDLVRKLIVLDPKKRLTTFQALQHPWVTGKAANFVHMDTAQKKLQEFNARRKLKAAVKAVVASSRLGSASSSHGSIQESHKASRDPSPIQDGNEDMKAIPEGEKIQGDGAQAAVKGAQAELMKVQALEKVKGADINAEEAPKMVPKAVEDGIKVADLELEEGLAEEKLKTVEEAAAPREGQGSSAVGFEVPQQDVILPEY

SCG [24] = experiment: Cell activity of JNK inhibitors in neuronal apoptosis assay in SCG cells, percentage rescued neurons at 10uM compound concentration after 48 hours; format: functional, Rattus norvegicus
Summary of the method: (§1)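 They were cultured in Leibowitz medium with 5% rat serum, 0.75 µg/mL NGF 7S and arabinosine C 10^-5 M. On day 4, medium was switched to 10 µg/mL anti-NGF antibody without NGF or AraC, with inhibitor in 1% DMSO. After 24 h, cells were refed initial medium minus AraC. After another 24 h, viability was read by MTT (0.5 mg/mL, 30 min, 37 °C), OD 590 nm.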

SCG [25] = experiment: Cell activity of JNK inhibitors in neuronal apoptosis assay in SCG cells, percentage rescued neurons at 1 uM compound concentration after 24 hours; format: functional, cell-based; conditions: Rattus norvegicus
SCG [26] = experiment: Cell activity of JNK inhibitors in neuronal apoptosis assay in SCG cells, percentage rescued neurons at 1uM compound concentration after 48 hours; format: functional, Rattus norvegicus; summary of the method: as §1
Saccharomyces cerevisiae = experiment: Percentage activity of yeast CK1 in the presence of 10 uM of compound and 10 uM of ATP in comparison with control

Activity [1]: 118% | Activity [2]: 92% | Activity [3]: 130% | Activity [4]: 79% | Activity [5]: 93% | Activity [6]: 101% | IC50 [7]: 650 nM | Activity [8]: 100% | Activity [9]: 99% | Activity [10]: 102% | Activity [11]: 121% | Activity [12]: 103% | Activity [13]: 113% | Activity [14]: 78% | Activity [15]: 97% | Activity [16]: 94% | Activity [17]: 61% | Activity [18]: 79% | Activity [19]: 134% | Activity [20]: 88% | Activity [21]: 134% | Activity [22]: 78% | Activity [23]: 93% | Activity (Saccharomyces cerevisiae): 85%
Structure (SMILES): O=C(NCc1ccc(S(=O)(=O)N2CCC(n3nnc4ccccc43)CC2)s1)c1ccc(Cl)cc1
Rescued neurons (SCG [24]): 56% | Rescued neurons (SCG [25]): inactive | Rescued neurons (SCG [26]): 2.2%
